Laboratory results: ChEMBL document CHEMBL3259782, “Synthesis and biological evaluation of chalcones as potential antileishmanial agents” (Eur J Med Chem, 2014)

How the values were obtained:
[1] = test system: Leishmania donovani; test: Antiamastigote activity against amastigote stage of Leishmania donovani MHOM/IN/80/Dd8 expressing luciferase firefly reporter gene infected in mouse J774A1 cells after 72 hrs by luminescence assay; type: functional, organism-based; details: MHOM/IN/80/Dd8, J774.A1, 72 h
Procedure, shortened: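 J-774A.1 macrophages were seeded at 4 x 10^4/mL in RPMI-1640 with 10% heat-inactivated FCS at 37 °C, 5% CO2. After 24 h they were infected with stationary-phase luciferase-expressing promastigotes at 4 x 10^5/mL. Uninternalized parasites were washed off after 24 h. Compounds were tested at 7 dilutions from 40 µM for 72 h. Luminescence was read with Steady Glo. IC50 came from four-parameter Hill fitting, averaged over at least duplicates.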

[2] = Cytotoxicity against African green monkey Vero cells assessed as cell viability after 72 hrs by MTT assay; type: cell-based; details: chlorocebus sabaeus
Procedure, shortened: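 Vero cells at 1 x 10^5/mL were exposed to 7 concentrations from 400 µM at 37 °C in CO2 for 72 h. MTT (5 mg/mL in PBS) was then added for 2 h at 37°C. Formazan was dissolved in DMSO and absorbance read at 540 nm. CC50 was estimated and averaged over at least duplicates.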

[3] = (§1) Selectivity index, ratio of CC50 for African green monkey Vero cells to IC50 for promastigote stage of Leishmania donovani MHOM/IN/80/Dd8; type: functional; details: in the assay text read “amastigote stage” for “promastigote stage”
Procedure, shortened: (§2)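 SI was calculated as Vero CC50 (MTT, 72 h) divided by IC50 against intracellular amastigotes in J-774A.1 cells (luciferase luminescence, 72 h).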

[4] = test system: Leishmania donovani; test: Antileishmanial activity against Leishmania donovani MHOM/IN/80/Dd8 infected in golden hamster assessed as inhibition of amastigotes multiplication at 50 mg/kg, ip for 10 days treatment started 15 days after infection measured on day 7; type: functional; details: MHOM/IN/80/Dd8, ip, route intraperitoneal
Procedure, shortened: (§3)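 Golden hamsters of both sexes were infected intracardially with 1 x 10^7 amastigotes. A pre-treatment splenic biopsy was taken after 15 days, and only animals with +1 grade infection (5-10 amastigotes/100 spleen cell nuclei) were used, five per compound. Dosing began 2 days after that biopsy and ran on consecutive days. Splenic biopsy on day 7 after the last dose was Giemsa-stained. PI = 100-[(ANAT x 100)/(INAT x TIUC)].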

[5] = test system: Leishmania donovani; test: Antileishmanial activity against Leishmania donovani MHOM/IN/80/Dd8 infected in golden hamster assessed as inhibition of amastigotes multiplication at 100 mg/kg, ip for 5 days treatment started 15 days after infection measured on day 7; type: functional; details: MHOM/IN/80/Dd8, ip, route intraperitoneal; procedure, shortened: as §3
[6] = test system: Leishmania donovani; test: Antipromastigote activity against Leishmania donovani MHOM/IN/80/Dd8 expressing luciferase firefly reporter gene at 25 uM after 96 hrs by luminescence assay; details: MHOM/IN/80/Dd8, 96 h
[7] = test system: Vero; test: as §1; type: functional; details: in the assay text read “amastigote stage” for “promastigote stage”; procedure, shortened: as §2
[8] = test system: Leishmania donovani; test: Antileishmanial activity against Leishmania donovani MHOM/IN/80/Dd8 infected in golden hamster assessed as inhibition of amastigotes multiplication at 40 mg/kg, ip for 5 days treatment started 15 days after infection measured on day 7; type: functional, organism-based; parameters: dose 40 mg/kg; procedure, shortened: as §3
[9] = test system: Leishmania donovani; test: Antileishmanial activity against Leishmania donovani MHOM/IN/80/Dd8 infected in golden hamster assessed as inhibition of amastigotes multiplication at 30 mg/kg, po for 5 days treatment started 15 days after infection measured on day 7; type: functional; procedure, shortened: as §3
[10] = test system: Leishmania donovani; test: Antileishmanial activity against Leishmania donovani MHOM/IN/80/Dd8 infected in golden hamster assessed as inhibition of amastigotes multiplication at 50 mg/kg, ip for 5 days treatment started 15 days after infection measured on day 7; type: functional; details: MHOM/IN/80/Dd8, ip, route intraperitoneal; procedure, shortened: as §3

Molecule | IC50 [1] | CC50 at 72 h [2] | Ratio CC50/IC50 [3] | inhibition at 25 µM [6] | also measured
COc1ccc(/C=C/C(=O)c2ccc(OC/C=C(\C)CCC=C(C)C)cc2)cc1 | 3.1 µM | 146 µM | 47.2 | 93% | inhibition in vivo at 50 mg/kg [4]: 83.3%; inhibition in vivo at 100 mg/kg [5]: 75.9%
CC1(C)C=Cc2c(ccc(C(=O)/C=C/c3ccc4ccoc4c3)c2O)O1 | > 20 µM | – | – | 91.2% | –
CC1(C)C=Cc2c(ccc(C(=O)/C=C/c3ccc(OCCN4CCCCC4)cc3)c2O)O1 | 17.7 µM | > 400 µM | >22.6 | 100% | –
COc1ccc(/C=C/C(=O)c2ccc3c(c2O)C=CC(C)(C)O3)cc1OC | 11.9 µM | 267 µM | 22.4 | 98.2% | –
CC1(C)C=Cc2c(ccc(C(=O)/C=C/c3ccc(F)c(F)c3)c2O)O1 | 17 µM | 146 µM | 8.6 | 99.9% | –
CC1(C)C=Cc2c(ccc(C(=O)/C=C/c3ccc(C#N)cc3)c2O)O1 | 8.2 µM | 80.2 µM | 9.8 | 99.6% | –
sodium stibogluconate | – | – | – | – | Ratio CC50/IC50 [7]: > 8; inhibition [8]: 89.5%
Cc1ccc2nc(Cl)c(/C=C/C(=O)c3ccc4c(c3O)C=CC(C)(C)O4)cc2c1 | 5.3 µM | 399 µM | 75.3 | 99.8% | –
CC1(C)C=Cc2c(ccc(C(=O)/C=C/c3ccc(OCCN4CCCCC4)cc3)c2OCCN2CCCCC2)O1 | 2.8 µM | 86.5 µM | 30.9 | 100% | –
CC1(C)C=Cc2c(ccc(C(=O)/C=C/c3cc(C=O)ccc3O)c2O)O1 | > 20 µM | – | – | 94.5% | –
O=C(/C=C/c1ccc(OCCN2CCCCC2)cc1)c1ccc(OCCN2CCCCC2)cc1 | > 20 µM | – | – | 99.9% | –
CN(C)c1ccc(/C=C/C(=O)c2ccc3c(c2O)C=CC(C)(C)O3)cc1 | 19.8 µM | > 400 µM | >20.2 | 97.1% | –
CN(C)c1ccc(/C=C/C(=O)c2ccc(OCCN3CCCCC3)cc2)cc1 | 9.3 µM | 251 µM | 27 | 99.9% | –
CC(C)=CCC/C(C)=C/COc1ccc(C(=O)/C=C/c2ccc(O)cc2)cc1 | 9.3 µM | 12.9 µM | 1.4 | 95.2% | –
CC(=O)Nc1ccc(/C=C/C(=O)c2ccc3c(c2O)C=CC(C)(C)O3)cc1 | 6.1 µM | 278 µM | 45.6 | 98.7% | –
CC1(C)C=Cc2c(ccc(C(=O)/C=C/c3ccc(OCCN4CCCC4)cc3)c2O)O1 | > 20 µM | – | – | 100% | –
CC1(C)C=Cc2c(ccc(C(=O)/C=C/c3ccc(Cl)cc3Cl)c2O)O1 | 9.7 µM | 131 µM | 13.5 | 99.9% | –
CCN(CC)CCOc1ccc(/C=C/C(=O)c2ccc3c(c2O)C=CC(C)(C)O3)cc1 | 14.9 µM | 341 µM | 22.9 | 100% | –
CCCCCCCCCCCCCCCCOP(=O)([O-])OCC[N+](C)(C)C [MILTEFOSINE] | – | – | 6.2 | 100% | inhibition in vivo at 30 mg/kg [9]: 98.5%

Molecule | IC50 [1] | CC50 at 72 h [2] | Ratio CC50/IC50 [3] | inhibition at 25 µM [6] | also measured
CC1(C)C=Cc2c(ccc(C(=O)/C=C/c3cnc4ccccc4c3)c2O)O1 | – | – | – | 62.2% | –
CCN(CC)CCOc1ccc(/C=C/C(=O)c2ccc3c(c2OCCN(CC)CC)C=CC(C)(C)O3)cc1 | 2 µM | 325 µM | 162.5 | 100% | inhibition in vivo at 50 mg/kg [10]: 48.5%
CCOc1cc(/C=C/C(=O)c2ccc3c(c2O)C=CC(C)(C)O3)ccc1F | 12.1 µM | 185 µM | 15.3 | 99.9% | –
CC(C)=CCC/C(C)=C/COc1ccc(C(=O)/C=C/c2ccc(OCCN3CCCC3)cc2)cc1 | – | – | – | 100% | –
CC(C)=CCOc1ccc(C(=O)/C=C/c2ccc(N(C)C)cc2)cc1 | 4.1 µM | > 400 µM | >97.6 | 84.2% | –
CC1(C)C=Cc2c(ccc(C(=O)/C=C/c3cccnc3)c2O)O1 | 22.2 µM | 8.6 µM | 0.4 | 100% | –
CC1(C)C=Cc2c(ccc(C(=O)/C=C/c3ccc(Cl)cc3)c2O)O1 | 17.9 µM | 92.2 µM | 5.1 | 99.9% | –
CC1(C)C=Cc2c(ccc(C(=O)/C=C/c3ccc(Br)cc3)c2O)O1 | > 20 µM | – | – | 100% | –
CC1(C)C=Cc2c(ccc(C(=O)/C=C/c3ccc(O)cc3)c2O)O1 | > 20 µM | – | – | 70.2% | –
CC1(C)C=Cc2c(ccc(C(=O)/C=C/c3ccc([N+](=O)[O-])cc3)c2O)O1 | 5.2 µM | 106 µM | 20.4 | 97.4% | –
CC1(C)C=Cc2c(ccc(C(=O)/C=C/c3ccc(OCCN4CCCC4)cc3)c2OCCN2CCCC2)O1 | 2.5 µM | 258 µM | 103.2 | 99.9% | –
CCOc1ccc(/C=C/C(=O)c2ccc3c(c2O)C=CC(C)(C)O3)cc1 | 5.1 µM | 215 µM | 42.1 | 88.9% | –
CC1(C)C=Cc2c(ccc(C(=O)/C=C/c3ccccn3)c2O)O1 | 2 µM | 20.5 µM | 10.2 | 99.9% | –
CC1(C)C=Cc2c(ccc(C(=O)/C=C/c3ccc(F)cc3)c2O)O1 | 16.7 µM | 158 µM | 9.5 | 99% | –
CC1(C)C=Cc2c(ccc(C(=O)/C=C/c3ccc(Cl)c(Cl)c3)c2O)O1 | 13.9 µM | 142 µM | 10.2 | 99.9% | –
CC(C)=CCC/C(C)=C/CC/C(C)=C/COc1ccc(C(=O)/C=C/c2ccc(N(C)C)cc2)cc1 | > 20 µM | – | – | 76.1% | –
CCOc1ccc(/C=C/C(=O)c2ccc(OCCN3CCCCC3)cc2)cc1 | > 20 µM | – | – | 99.9% | –
CC1(C)C=Cc2c(ccc(C(=O)/C=C/c3cc4ccccc4nc3Cl)c2O)O1 | 12.1 µM | 257 µM | 21.2 | 100% | –
